# pIC50: −log10 of the molar value. Calls of active or inactive are those of the source. The calls are words filed in the database; no cut-off is given here.
# Key:
# [1] = Apparent passive permeability from apical to basolateral side in MDCK2-MDR1 cells at 3 uM after 90 mins by LC-MS/MS analysis; format: ADME, cell-based, Canis lupus familiaris; details: dog, MDCK-MDR1
# Outline: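 MDCKII-MDR1 monolayers, HBSS transport medium pH 7.4; compound 3 μM for 90 min, run with and without a P-gp inhibitor, n = 3. Quantified by LC-MS/MS as analyte/internal-standard peak-area ratio; monolayer integrity checked with Lucifer yellow. Papp given in nm/sec, A>B.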
# Cytochrome P450 2C19 = Cytochrome P450 2C19 (Homo sapiens, UniProt P33261); assay: Inhibition of recombinant human CYP2C19 expressed in baculosomes expression system using fluorogenic-BOMCC as substrate by fluorescent homogeneous assay; format: ADME
# Chain of Cytochrome P450 2C19 (P33261 whole entry): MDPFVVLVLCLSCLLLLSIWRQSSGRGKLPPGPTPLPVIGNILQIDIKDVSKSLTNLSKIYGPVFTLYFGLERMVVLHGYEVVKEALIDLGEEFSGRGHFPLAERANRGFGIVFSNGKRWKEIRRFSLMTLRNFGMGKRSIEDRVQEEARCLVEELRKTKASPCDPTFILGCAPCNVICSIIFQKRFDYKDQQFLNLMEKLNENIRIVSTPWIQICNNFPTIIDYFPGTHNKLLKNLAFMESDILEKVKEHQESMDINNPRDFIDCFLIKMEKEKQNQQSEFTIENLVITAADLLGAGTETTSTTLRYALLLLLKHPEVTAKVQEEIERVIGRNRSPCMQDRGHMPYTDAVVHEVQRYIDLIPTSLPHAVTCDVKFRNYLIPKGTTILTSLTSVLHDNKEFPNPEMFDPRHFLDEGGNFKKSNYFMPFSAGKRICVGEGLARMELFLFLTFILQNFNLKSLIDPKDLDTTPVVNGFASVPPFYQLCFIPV
# Outline: (§1)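 Recombinant CYP baculosomes with fluorogenic substrates, at concentrations below their Km; homogeneous fluorescence read-out, run in triplicate. IC50 classes: <1 μM potent, 1–10 μM moderate, >10 μM weak or none.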
# [2] = Half life in CD1 mouse at 0.5 mg/kg, iv measured up to 24 hrs post dose; format: ADME, organism-based; details: in vivo
# Outline: (§2)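 Mice given 0.5 mg/kg IV in saline containing 5% (v/v) DMSO and 20% (v/v) PEG400; blood pharmacokinetic parameters reported as means.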
# Cytochrome P450 3A4 = Cytochrome P450 3A4 (Homo sapiens, UniProt P08684); assay: Inhibition of recombinant human CYP3A4 expressed in baculosomes expression system using fluorogenic-BOMCC as substrate by fluorescent homogeneous assay; format: ADME; outline: as §1
# Chain of Cytochrome P450 3A4 (P08684 whole entry): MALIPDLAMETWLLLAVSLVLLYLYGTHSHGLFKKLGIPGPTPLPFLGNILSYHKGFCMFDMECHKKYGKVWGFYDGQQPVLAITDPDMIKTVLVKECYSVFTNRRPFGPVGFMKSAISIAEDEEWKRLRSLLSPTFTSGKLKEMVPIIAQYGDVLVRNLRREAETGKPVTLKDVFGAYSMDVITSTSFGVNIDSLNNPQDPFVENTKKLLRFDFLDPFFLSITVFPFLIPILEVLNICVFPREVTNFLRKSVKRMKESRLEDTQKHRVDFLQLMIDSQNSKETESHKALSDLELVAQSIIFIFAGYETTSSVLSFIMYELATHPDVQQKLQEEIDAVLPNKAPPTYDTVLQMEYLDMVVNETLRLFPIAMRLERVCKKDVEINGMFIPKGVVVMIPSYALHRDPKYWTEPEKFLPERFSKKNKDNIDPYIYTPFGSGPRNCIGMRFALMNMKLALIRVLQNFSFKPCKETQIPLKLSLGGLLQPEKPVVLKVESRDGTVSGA
# Mus musculus [3] = assay: In vivo inhibition of ACMSD in CD1 mouse kidney at 5 mg/kg, po after 0.5 to 2 hrs; format: functional, organism-based
# Outline: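 CD1 mice dosed orally at 5 mg/kg in 0.5% (w/v) HPMC in water with 5% (v/v) DMSO; kidneys collected at various times, snap-frozen and ground. Tissue powder homogenised in 50 mM Tris pH 7.5, 0.15 M NaCl with protease inhibitors, spun 38 000g 20 min at 4 °C. Supernatant assayed spectrophotometrically with 30 μM 3-hydroxyanthranilic acid; activity normalised to BCA protein. One-way ANOVA with Dunnett's test.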
# Homo sapiens [4] = organism: Homo sapiens; assay: Activity at RXR (unknown origin)
# Outline: (§3)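 Eight-point serial dilutions tested in an in-house AlphaScreen-based nuclear receptor panel; activity derived from nonlinear regression curves.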
# Cytochrome P450 2D6 = Cytochrome P450 2D6 (Homo sapiens, UniProt P10635); assay: Inhibition of recombinant human CYP2D6 expressed in baculosomes expression system using fluorogenic-BOMCC as substrate by fluorescent homogeneous assay; format: ADME; outline: as §1
# Chain of Cytochrome P450 2D6 (P10635 whole entry): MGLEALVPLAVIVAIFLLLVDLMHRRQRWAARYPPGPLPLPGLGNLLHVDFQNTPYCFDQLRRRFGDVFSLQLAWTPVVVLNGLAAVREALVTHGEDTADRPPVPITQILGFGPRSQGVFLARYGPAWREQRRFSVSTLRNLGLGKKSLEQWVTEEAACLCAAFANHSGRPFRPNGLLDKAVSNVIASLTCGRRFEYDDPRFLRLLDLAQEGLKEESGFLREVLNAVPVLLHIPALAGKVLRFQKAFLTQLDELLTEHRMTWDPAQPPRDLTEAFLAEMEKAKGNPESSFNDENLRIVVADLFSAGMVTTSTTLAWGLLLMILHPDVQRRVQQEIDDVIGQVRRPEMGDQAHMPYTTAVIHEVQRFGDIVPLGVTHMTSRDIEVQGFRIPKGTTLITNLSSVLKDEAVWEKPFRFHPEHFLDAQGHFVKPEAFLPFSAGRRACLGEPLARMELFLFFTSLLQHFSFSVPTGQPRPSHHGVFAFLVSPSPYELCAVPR
# [5] = molecular target: T1, Vitamin D3 receptor (Homo sapiens) (UniProt P11473); assay: Activity at VDR (unknown origin); outline: as §3
# T1 sequence (whole entry): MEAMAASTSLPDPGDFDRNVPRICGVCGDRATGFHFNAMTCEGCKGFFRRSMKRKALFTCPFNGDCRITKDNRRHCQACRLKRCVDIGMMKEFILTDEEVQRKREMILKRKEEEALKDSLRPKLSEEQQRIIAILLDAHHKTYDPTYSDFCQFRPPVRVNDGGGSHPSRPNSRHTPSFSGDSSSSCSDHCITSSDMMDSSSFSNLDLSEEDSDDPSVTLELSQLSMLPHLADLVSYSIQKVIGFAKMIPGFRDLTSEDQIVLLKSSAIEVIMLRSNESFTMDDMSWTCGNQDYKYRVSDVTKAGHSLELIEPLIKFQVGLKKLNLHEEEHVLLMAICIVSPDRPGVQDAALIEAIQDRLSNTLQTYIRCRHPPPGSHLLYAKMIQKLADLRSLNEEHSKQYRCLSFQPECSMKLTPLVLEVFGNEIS
# [6] = Ratio of AUClast in mouse liver to blood at 5 mg/kg, po measured up to 8 hrs post dose
# [7] = Tmax in CD1 mouse at 5 mg/kg, po measured up to 8 hrs post dose; format: ADME, organism-based; details: in vivo
# Outline: (§4)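 Mice dosed orally at 5 mg/kg in 0.5% (w/v) HPMC in water with 5% (v/v) DMSO; blood, liver and kidney concentrations followed to 8 h. AUC0–8h given in h·ng/mL; parameters reported as means.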
# Mus musculus [8] = assay: In vivo inhibition of ACMSD in C57BL/6 mouse assessed as increase in NAD+ levels in liver at 15 and 30 mg/kg/day for 10 days dosed as diet supplement by ion-pair C18- HPLC chromatography; format: functional, organism-based
# Outline: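 Male mice given the compound in the diet for 10 days; vehicle 5% DMSO, 20% PEG. After a 3 h fast, livers snap-frozen and ground; NAD+ extracted by sonication in HClO4, quantified by ion-pair C18 HPLC and normalised to BCA protein. One-way ANOVA with Dunnett's test.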
# [9] = AUClast in mouse kidney at 5 mg/kg, po measured up to 8 hrs post dose; format: ADME, organism-based; parameters: time < 8 hr, dose 5 mg/kg, route oral; outline: as §4
# Homo sapiens [10] = organism: Homo sapiens; assay: Activity at LXR (unknown origin); outline: as §3
# [11] = molecular target: T2, Glucocorticoid receptor (Homo sapiens) (UniProt P04150); assay: Activity at GR (unknown origin); outline: as §3
# T2 sequence (whole entry): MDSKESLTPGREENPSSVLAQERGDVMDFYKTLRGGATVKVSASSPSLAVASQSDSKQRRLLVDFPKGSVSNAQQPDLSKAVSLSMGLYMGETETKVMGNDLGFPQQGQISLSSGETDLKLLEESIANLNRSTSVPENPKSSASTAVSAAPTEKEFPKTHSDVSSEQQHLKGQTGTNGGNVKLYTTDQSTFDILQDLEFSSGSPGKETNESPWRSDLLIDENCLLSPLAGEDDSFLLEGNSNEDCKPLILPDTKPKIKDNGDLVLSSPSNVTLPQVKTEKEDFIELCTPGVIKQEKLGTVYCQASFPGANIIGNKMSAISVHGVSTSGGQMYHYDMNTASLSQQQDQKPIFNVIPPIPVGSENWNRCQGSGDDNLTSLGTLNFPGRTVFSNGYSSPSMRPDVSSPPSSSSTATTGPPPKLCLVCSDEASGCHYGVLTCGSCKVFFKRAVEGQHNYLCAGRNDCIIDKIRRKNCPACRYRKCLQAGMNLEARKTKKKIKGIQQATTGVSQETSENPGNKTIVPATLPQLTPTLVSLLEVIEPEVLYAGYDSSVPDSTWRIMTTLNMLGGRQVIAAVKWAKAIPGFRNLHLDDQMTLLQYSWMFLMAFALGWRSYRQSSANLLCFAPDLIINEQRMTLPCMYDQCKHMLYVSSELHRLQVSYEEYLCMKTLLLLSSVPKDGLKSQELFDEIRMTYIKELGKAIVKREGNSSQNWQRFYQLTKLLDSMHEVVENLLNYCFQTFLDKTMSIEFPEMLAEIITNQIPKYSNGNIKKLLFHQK
# [12] = molecular target: Voltage-gated inwardly rectifying potassium channel KCNH2 (Homo sapiens, UniProt Q12809); assay: Displacement of red fluorescent channel ligand tracer from human ERG expressed in CHO cell membranes
# Chain of Voltage-gated inwardly rectifying potassium channel KCNH2 (Q12809 whole entry): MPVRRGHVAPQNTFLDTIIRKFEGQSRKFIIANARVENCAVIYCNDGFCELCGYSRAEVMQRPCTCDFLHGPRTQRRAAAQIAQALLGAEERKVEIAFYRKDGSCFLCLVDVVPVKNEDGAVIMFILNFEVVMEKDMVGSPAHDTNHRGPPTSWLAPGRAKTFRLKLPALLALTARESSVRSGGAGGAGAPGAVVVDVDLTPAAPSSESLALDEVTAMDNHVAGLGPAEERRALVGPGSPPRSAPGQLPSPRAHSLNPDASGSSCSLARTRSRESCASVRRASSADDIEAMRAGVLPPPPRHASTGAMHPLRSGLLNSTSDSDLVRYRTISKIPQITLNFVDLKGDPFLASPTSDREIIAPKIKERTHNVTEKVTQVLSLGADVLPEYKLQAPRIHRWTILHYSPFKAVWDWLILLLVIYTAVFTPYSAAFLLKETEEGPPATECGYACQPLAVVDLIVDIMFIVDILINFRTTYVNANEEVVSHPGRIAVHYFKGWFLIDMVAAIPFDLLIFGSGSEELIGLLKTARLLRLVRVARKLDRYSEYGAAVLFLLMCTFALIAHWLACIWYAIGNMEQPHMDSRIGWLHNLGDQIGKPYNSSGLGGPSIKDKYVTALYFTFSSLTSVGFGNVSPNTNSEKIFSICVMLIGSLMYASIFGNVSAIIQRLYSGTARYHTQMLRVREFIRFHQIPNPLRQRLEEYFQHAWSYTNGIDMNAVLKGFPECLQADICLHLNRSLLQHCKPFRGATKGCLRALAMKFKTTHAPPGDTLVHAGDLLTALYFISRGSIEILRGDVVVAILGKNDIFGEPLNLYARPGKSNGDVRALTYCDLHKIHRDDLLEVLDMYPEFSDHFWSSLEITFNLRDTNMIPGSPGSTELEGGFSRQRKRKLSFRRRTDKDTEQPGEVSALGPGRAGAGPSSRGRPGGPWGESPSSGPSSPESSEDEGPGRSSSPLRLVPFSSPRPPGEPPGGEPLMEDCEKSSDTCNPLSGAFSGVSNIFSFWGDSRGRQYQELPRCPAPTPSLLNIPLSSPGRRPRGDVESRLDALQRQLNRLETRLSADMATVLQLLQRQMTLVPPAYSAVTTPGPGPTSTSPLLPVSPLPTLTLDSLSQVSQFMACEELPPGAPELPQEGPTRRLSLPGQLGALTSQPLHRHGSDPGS
# Outline: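 Fluorescence polarisation kit: membranes from CHO cells stably expressing hERG, with a red fluorescent high-affinity tracer; competitors detected by tracer displacement, seen as lowered polarisation. Final DMSO 1%; E-4031 reference.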
# [13] = Volume of distribution at steady state in CD1 mouse at 0.5 mg/kg, iv measured up to 24 hrs post dose; format: ADME, organism-based; details: in vivo, read-out: Vdss; outline: as §2
# [14] = Oral bioavailability in CD1 mouse at 5 mg/kg measured up to 8 hrs after dose; format: ADME, organism-based; details: in vivo; outline: as §4
smiles,measurement,setting,value
N#Cc1c(-c2cccs2)nc(SCc2cccc(CC(=O)O)c2)[nH]c1=O,"Papp A→B at 1.5 h, 3 µM",[1],0.456 ×10⁻⁶ cm/s
same,pIC50,Cytochrome P450 2C19,< 5.00
same,half-life,[2],5.33 h
same,pIC50,Cytochrome P450 3A4,< 5.00
same,inhibition,Mus musculus [3],Active
same,Activity,Homo sapiens [4],inactive
same,pIC50,Cytochrome P450 2D6,< 5.00
same,Activity,[5],inactive
same,Kp at 8 h,[6],1.5
same,Tmax,[7],2 h
same,inhibition,Mus musculus [8],Active
same,AUC(0-t) at 8 h,[9],36600 ng·h/mL
same,Activity,Homo sapiens [10],inactive
same,Activity,[11],inactive
same,inhibition (INH),[12],Not Active
same,Vd,[13],0.273 L/kg
same,bioavailability,[14],12%

# From ChEMBL document CHEMBL4024800, “α-Amino-β-carboxymuconate-ε-semialdehyde Decarboxylase (ACMSD) Inhibitors as Novel Modulators of De Novo Nicotinamide Adenine Dinucleotide (NAD+) Biosynthesis” (J Med Chem, 2018)
